Experimental data from ChEMBL document CHEMBL1817578, “2-({6-[(3R)-3-amino-3-methylpiperidine-1-yl]-1,3-dimethyl-2,4-dioxo-1,2,3,4-tetrahydro-5H-pyrrolo[3,2-d]pyrimidine-5-yl}methyl)-4-fluorobenzonitrile (DSR-12727): a potent, orally active dipeptidyl peptidase IV inhibitor without mechanism-based inactivation of CYP3A” (Bioorg Med Chem, 2011).
The source made the active and inactive calls. The calls are words filed in the database; no cut-off is given here.

What was measured:
[1] = Cmax in monkey at 3 mg/kg, po; format: ADME, organism-based, Macaca mulatta; design: dose 3 mg/kg, route oral; settings: rhesus monkey, in vivo
Salmonella typhimurium = assay: Genotoxicity in Salmonella Typhimurium by Ames test; format: toxicity, organism-based; settings: salmonella enterica subsp. enterica serovar typhimurium
[2] = Toxicity in monkey assessed as organ toxicity after 2 weeks repeated dosage; format: organism-based, Macaca mulatta; settings: rhesus monkey, in vivo
In short: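 2-week repeated-dose toxicity study; rats n = 5 per sex, monkeys n = 1 per sex.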

Prolyl endopeptidase FAP = target: T1, Prolyl endopeptidase FAP (Homo sapiens, UniProt Q12884); assay: Inhibition of FAPalpha
T1 sequence (Q12884 whole entry): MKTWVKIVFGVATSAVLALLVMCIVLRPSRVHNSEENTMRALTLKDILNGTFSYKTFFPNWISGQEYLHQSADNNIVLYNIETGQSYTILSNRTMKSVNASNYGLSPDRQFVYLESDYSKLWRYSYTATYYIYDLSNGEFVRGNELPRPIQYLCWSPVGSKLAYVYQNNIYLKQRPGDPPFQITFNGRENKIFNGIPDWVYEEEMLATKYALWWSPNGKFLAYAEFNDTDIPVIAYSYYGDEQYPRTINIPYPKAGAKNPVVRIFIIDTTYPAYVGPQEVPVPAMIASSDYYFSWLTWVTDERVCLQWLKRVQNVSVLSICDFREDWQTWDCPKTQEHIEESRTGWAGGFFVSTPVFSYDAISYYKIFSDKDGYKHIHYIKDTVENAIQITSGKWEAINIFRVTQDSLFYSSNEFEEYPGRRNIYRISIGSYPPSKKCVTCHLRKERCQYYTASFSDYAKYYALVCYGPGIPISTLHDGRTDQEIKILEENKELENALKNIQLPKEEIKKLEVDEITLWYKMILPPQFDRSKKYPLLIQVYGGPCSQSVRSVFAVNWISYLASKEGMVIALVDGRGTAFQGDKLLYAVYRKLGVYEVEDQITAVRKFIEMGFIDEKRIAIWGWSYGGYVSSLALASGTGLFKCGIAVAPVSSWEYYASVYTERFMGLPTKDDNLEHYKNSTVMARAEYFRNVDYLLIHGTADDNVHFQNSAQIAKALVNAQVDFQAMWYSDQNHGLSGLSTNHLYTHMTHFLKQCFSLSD

Rattus norvegicus = assay: In vivo inhibition of DPP4 in Zucker fatty rat plasma assessed as AMC production at 3 mg/kg, po after 3 hrs by fluorescence microplate reader analysis; format: functional, organism-based; design: dose 3 mg/kg
In short: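 Male Zucker fatty rats, 9 weeks old, fasted 24 h and kept fasted to 12 h post-dose; test compound solution given by oral gavage at 1.0 or 3.0 mg/kg. Blood sampled at -0.5 h and 0.25–24 h. Plasma DPP-4 measured as AMC release from Gly-Pro-MCA (100 µmol/L working solution), pH 7.8 HEPES buffer, Ex 380/Em 460 nm for 3 min, AMC calibration, duplicates; n = 4–5.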

[3] = target: T2, Muscarinic acetylcholine receptor M1 (Homo sapiens, UniProt P11229); assay: Binding affinity to muscarinic receptor 1
T2 sequence (P11229 whole entry): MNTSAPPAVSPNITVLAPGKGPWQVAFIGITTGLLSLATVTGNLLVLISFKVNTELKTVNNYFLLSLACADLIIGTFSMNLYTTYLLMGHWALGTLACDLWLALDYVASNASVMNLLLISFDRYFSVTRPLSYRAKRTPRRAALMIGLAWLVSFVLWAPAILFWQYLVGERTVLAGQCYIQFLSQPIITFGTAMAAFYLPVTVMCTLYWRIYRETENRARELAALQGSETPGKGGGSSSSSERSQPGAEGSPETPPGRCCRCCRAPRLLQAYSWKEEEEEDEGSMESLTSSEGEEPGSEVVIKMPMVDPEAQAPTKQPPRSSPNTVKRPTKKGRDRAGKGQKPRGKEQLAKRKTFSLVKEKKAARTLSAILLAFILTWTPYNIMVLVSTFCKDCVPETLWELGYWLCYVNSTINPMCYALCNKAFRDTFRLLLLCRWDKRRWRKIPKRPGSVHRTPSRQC

[4] = Clearance in rat at 1 mg/kg, iv; format: ADME, organism-based; design: dose 1 mg/kg, route intravenous; settings: in vivo
[5] = Half life in dog at 3 mg/kg, po; format: ADME, organism-based, Canis lupus familiaris; design: dose 3 mg/kg, route oral; settings: in vivo
[6] = target: T3, Muscarinic acetylcholine receptor M2 (Homo sapiens, UniProt P08172); assay: Binding affinity to muscarinic receptor 2
T3 sequence (P08172 whole entry): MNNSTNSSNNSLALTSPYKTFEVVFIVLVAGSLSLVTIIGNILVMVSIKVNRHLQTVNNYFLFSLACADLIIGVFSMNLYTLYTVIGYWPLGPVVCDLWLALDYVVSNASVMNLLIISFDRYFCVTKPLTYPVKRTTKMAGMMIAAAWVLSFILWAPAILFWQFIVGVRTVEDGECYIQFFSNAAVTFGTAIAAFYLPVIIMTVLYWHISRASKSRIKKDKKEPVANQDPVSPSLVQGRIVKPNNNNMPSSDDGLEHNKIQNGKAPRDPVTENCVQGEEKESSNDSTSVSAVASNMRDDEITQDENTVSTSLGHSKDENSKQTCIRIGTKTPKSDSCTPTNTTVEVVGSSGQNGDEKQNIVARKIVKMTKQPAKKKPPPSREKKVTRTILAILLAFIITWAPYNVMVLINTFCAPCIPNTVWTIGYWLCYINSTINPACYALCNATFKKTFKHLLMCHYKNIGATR

[7] = Half life in rat at 1 mg/kg, iv; format: ADME, organism-based; design: dose 1 mg/kg, route intravenous; settings: in vivo
[8] = Volume of distribution at steady state in monkey at 1 mg/kg, iv; format: ADME, organism-based, Macaca mulatta; design: dose 1 mg/kg, route intravenous; settings: rhesus monkey, in vivo, read-out: Vdss
Cytochrome P450 2C8 = target: T4, Cytochrome P450 2C8 (Homo sapiens, UniProt P10632); assay: Inhibition of CYP2C8; format: ADME
T4 sequence (P10632 whole entry): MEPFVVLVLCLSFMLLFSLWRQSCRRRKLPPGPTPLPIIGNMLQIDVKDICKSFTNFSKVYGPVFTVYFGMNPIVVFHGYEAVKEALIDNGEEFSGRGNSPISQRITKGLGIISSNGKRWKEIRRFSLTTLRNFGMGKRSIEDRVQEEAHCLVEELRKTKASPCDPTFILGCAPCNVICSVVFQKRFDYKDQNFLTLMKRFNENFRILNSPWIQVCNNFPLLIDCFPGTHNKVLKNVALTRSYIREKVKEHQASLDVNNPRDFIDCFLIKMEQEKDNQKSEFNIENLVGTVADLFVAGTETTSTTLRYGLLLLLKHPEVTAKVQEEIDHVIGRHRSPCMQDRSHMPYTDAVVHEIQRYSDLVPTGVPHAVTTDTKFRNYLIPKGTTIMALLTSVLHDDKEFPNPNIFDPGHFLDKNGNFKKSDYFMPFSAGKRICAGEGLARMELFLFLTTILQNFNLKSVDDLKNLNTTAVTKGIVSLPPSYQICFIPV

**Q.** Which Cmax [1] does the source give for `Cn1c(=O)c2c(cc(N3CCC[C@@](C)(N)C3)n2Cc2cc(F)ccc2C#N)n(C)c1=O` here?
**A.** 77 ng/mL

**Q.** And the Activity (Salmonella typhimurium)?
**A.** Non-toxic

**Q.** What about the NOAEL at 336 h [2] of the same molecule?
**A.** 60 mg/kg/day

**Q.** What about the IC50 (Prolyl endopeptidase FAP) of the same molecule?
**A.** > 50 µM

**Q.** And the inhibition (Rattus norvegicus)?
**A.** Active

**Q.** And the IC50 [3]?
**A.** > 10 µM

**Q.** And the clearance [4]?
**A.** 40 mL/min/kg

**Q.** What about the half-life [5] of the same molecule?
**A.** 3.9 h

**Q.** And the IC50 [6]?
**A.** > 10 µM

**Q.** And the half-life [7]?
**A.** 4.1 h

**Q.** And the Vd [8]?
**A.** 10 L/kg

**Q.** And the IC50 (Cytochrome P450 2C8)?
**A.** > 50 µM
